Our source for the folding enthalpy and Tm values is the array DNA melting data of Ke et al. (doi:10.1101/2024.01.08.574731).

A short description of data set [1]: folding enthalpy; higher = less favourable; fluorescence melt of hairpins on a sequencing array, two-state fit. The note with it: sodium 0.088 M. Put shortly: (§1)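 Two-state fits, bootstrapped, provided melting temperature and folding enthalpy from Cy3 fluorescence normalised to pre-quench Cy3 and to control constructs. Library hairpins with annealed Cy3 and quencher oligos were imaged on a sequenced MiSeq flow cell in 50 mM Na-HEPES pH 8.0, 25 mM NaCl, at 2.5 °C intervals up to 60 °C. Four replicates were combined with inverse-variance weighting. A 9.35 °C upward shift was applied to fitted temperatures to match UV melts.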

Data set [2] is described as follows: melting temperature; fluorescence melt of hairpins on a sequencing array, two-state fit, raised by 9.35 °C to match UV melts. The note with it: sodium 0.088 M. Put shortly:
as §1

GAGCTCACGAAAGTGCTC (((..(((....)))))): the folding enthalpy in data set [1] is -20.8 kcal/mol. The Tm in data set [2] came out at 44.4 °C.
Taken in the same sequence, the figures for GAGCTCGGAAACGAACTC (((.(((....))).))) were -28.6 kcal/mol and 44.9 °C.
Taken in the same sequence, the figures for GAGCTGCGAAAGCATCTC (((.(((....))).))) were -29.4 kcal/mol and 46.8 °C.
Taken in the same sequence, the figures for GAGCTGGGAAACCAGCCC (.(((((....))))).) were -11.4 kcal/mol and 46.9 °C.
Regarding GAGCTGGGAAACCGGTTC ((.(.((....)).).)), the folding enthalpy in data set [1] is -23.3 kcal/mol. Besides, in data set [2], the Tm came out at 35.7 °C.
Take GAGCTTGGAAACAAACTC (((.(((....))).))): the folding enthalpy in data set [1] is -23.9 kcal/mol. In addition, in data set [2], the Tm is 35.8 °C.
For GAGGAAACGAAAGTTCTC (((..(((....)))))), the folding enthalpy in data set [1] is -13.3 kcal/mol. Also, the Tm in data set [2] is 24.6 °C.
The corresponding values for GAGGAAGGAAACTTCCCC (.(((((....))))).) are -11 kcal/mol and 35.2 °C.
As for GAGGAAGGAAACTTTCTC (((.(((....))).))), in data set [1], the folding enthalpy is -28.9 kcal/mol. For the same sequence, the Tm in data set [2] came to 35.3 °C.
Regarding GAGGACCCGAAAGGGCTC (((..(((....)))))), in data set [1], the folding enthalpy was -12 kcal/mol. The Tm in data set [2] came to 33.9 °C.
The corresponding values for GAGGACCGAAAGGTTCTC (((.(((....))).))) are -35.2 kcal/mol and 59.4 °C.
The corresponding values for GAGGACGAAAGTCACCTC ((((((....)))..))) are -12.9 kcal/mol and 36.2 °C.
The corresponding values for GAGGACGAAAGTCGGCTC ((((((....)))..))) are -16.7 kcal/mol and 45.6 °C.
As to GAGGAGCCGAAAGGCCTC (((..(((....)))))), the folding enthalpy in data set [1] is -11.5 kcal/mol. Also, the Tm in data set [2] was determined as 41.9 °C.
Taken in the same sequence, the figures for GAGGAGCGAAAGCTTCTC (((.(((....))).))) were -33.2 kcal/mol and 57.2 °C.
Taken in the same sequence, the figures for GAGGAGGGAAACCTCCTC (((((((....))))))) were -33.4 kcal/mol and 65.3 °C.
The corresponding values for GAGGATACGAAAGTACTC (((..(((....)))))) are -9.94 kcal/mol and 26.8 °C.
GAGGATGCGAAAGCACTC (((..(((....)))))): in data set [1], the folding enthalpy was -14.2 kcal/mol. In addition, the Tm in data set [2] is 34.9 °C.
Taken in the same sequence, the figures for GAGGATGGAAACATCCTC (((((((....))))))) were -49.6 kcal/mol and 61.3 °C.
The corresponding values for GAGGATGGAAACATCTTC ((.((((....)))).)) are -27.1 kcal/mol and 38.1 °C.
Taken in the same sequence, the figures for GAGGATGGAAACATTCTC (((.(((....))).))) were -25.5 kcal/mol and 42.6 °C.
Consider GAGGCAGAAATGCCTC ((((((....)))))), for which, in data set [1], the folding enthalpy is -37.8 kcal/mol. Besides, the Tm in data set [2] was 60.7 °C.
The corresponding values for GAGGCCCCGAAAGGGCTC (((..(((....)))))) are -14.1 kcal/mol and 50.7 °C.
Taken in the same sequence, the figures for GAGGCCCGAAAGGGTCTC (((.(((....))).))) were -31.6 kcal/mol and 67.4 °C.
The corresponding values for GAGGCCGAAAGGCACTC ((((((....))).))) are -14.5 kcal/mol and 54.1 °C.
Take GAGGCCGAAAGGCGCCTC ((((((....)))..))): the folding enthalpy in data set [1] is -12.4 kcal/mol. In data set [2], the Tm turned out to be 42 °C.
Taken in the same sequence, the figures for GAGGCCGAAAGGCGGCTC ((((((....)))..))) were -12.8 kcal/mol and 55.9 °C.
For GAGGCCGGAAACGGCCCC (.(((((....))))).), the folding enthalpy in data set [1] is -6.76 kcal/mol. Moreover, in data set [2], the Tm came out at 51.2 °C.
Taken in the same sequence, the figures for GAGGCGCGAAAGCGCTC (((.(((....)))))) were -7.37 kcal/mol and 46.6 °C.
Taken in the same sequence, the figures for GAGGCGGGAAACCGCTTC ((.((((....)))).)) were -15.9 kcal/mol and 51 °C.
GAGGCTACGAAAGTACTC (((..(((....)))))): in data set [1], the folding enthalpy is -10.2 kcal/mol. In addition, the Tm in data set [2] amounted to 23.8 °C.
Taken in the same sequence, the figures for GAGGCTGGAAACGGCTTC ((.((.(....).)).)) were -20.8 kcal/mol and 36.6 °C.
Taken in the same sequence, the figures for GAGGGCGAAAGCCGCCTC ((((((....)))..))) were -9.67 kcal/mol and 36.3 °C.
Taken in the same sequence, the figures for GAGGGCGAAAGCCTACTC ((((((....)))..))) were -11 kcal/mol and 41.1 °C.
As to GAGGGCGGAAACGCCTTC ((.((((....)))).)), the folding enthalpy in data set [1] was -13.8 kcal/mol. For the same sequence, the Tm in data set [2] stood at 50.5 °C.
The corresponding values for GAGGGGCGAAAGCCGCTC (((.(((....))).))) are -30.6 kcal/mol and 69.3 °C.
